PubChem BioAssay AID492975 (The Scripps Research Institute Molecular Screening Center, 2010)
Active and inactive are the calls of the source.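 The calls were made as follows: active = inhibition above 50% of the malaria lysate aminopeptidase activity; inactive = inhibition of 50% or less.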

These molecules were tested against Aspartyl aminopeptidase (Plasmodium falciparum (isolate 3D7)) (UniProt Q8I2J3) (assay: inhibitors of M18 aminopeptidase activity, malaria lysate – cell lysate, fluorescence, malaria cell lysate, powder samples, late-stage follow-up (AID 492975)). Settings: P. falciparum lysate, H-Glu-NHMec fluorogenic substrate; at 5 µM; hits give high values.
Aspartyl aminopeptidase (Plasmodium falciparum (isolate 3D7)), sequence (Q8I2J3 whole entry, looked up): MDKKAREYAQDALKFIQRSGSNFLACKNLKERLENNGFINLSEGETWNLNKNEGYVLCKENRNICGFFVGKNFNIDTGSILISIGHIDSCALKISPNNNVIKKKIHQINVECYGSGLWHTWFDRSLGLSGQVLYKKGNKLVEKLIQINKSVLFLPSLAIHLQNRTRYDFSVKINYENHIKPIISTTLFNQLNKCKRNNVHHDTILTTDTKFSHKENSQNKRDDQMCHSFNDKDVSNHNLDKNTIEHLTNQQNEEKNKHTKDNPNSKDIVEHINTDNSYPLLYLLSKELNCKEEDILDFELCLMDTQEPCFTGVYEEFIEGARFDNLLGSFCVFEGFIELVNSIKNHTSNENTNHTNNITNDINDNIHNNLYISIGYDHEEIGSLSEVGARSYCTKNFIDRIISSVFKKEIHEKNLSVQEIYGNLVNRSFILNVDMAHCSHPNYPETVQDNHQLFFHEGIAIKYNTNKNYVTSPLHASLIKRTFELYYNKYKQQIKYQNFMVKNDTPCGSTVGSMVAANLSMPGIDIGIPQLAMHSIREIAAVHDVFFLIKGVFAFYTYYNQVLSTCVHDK
In short: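 medium = Tris-HCl 25 mM, pH 7.5 | assay system = Plasmodium falciparum cell lysate with native PfM18 aspartyl aminopeptidase | signal = Per-minute kinetic AMC fluorescence, ex 370 nm, em 460 nm | controls = uninhibited lysate wells as high, lysate-free wells as background | timing = 10 min pre-incubation, 30 min reading | probe or stimulus = 50 µM H-Glu-NHMec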
With Oc1ccc(-c2csc(-c3ccccc3)n2)cc1O the inhibition was 94%. With O=C(Nc1ccc(Br)cc1Cl)Nn1cnnc1 the inhibition was 28% (inactive). CN1CCc2cccc3c2[C@@H]1Cc1ccc(O)c(O)c1-3 was tested, and the inhibition was 84%. O=C(O)c1ccc(O)c(O)c1 was tested, and the inhibition was 94%. With Oc1ccc(/C=C/c2cc(O)cc(O)c2)cc1 the inhibition was 66%. For COC(=O)CN(n1cnnc1)S(=O)(=O)c1ccc(C)cc1, the inhibition was 6% (inactive). In the case of Cc1cc(C)cc(C(=O)n2cnnc2N)c1, the inhibition is reported as 11% (inactive). In the case of COc1cc([N+](=O)[O-])ccc1NC(=O)Nn1cnnc1, the inhibition is reported as 0% (inactive). In the case of O=C(CSc1ncn[nH]1)OCN1C(=O)c2ccccc2C1=O, the inhibition is reported as 49% (inactive). Work on O=C(Nc1ccc(Cl)c(Cl)c1)Nn1cnnc1 yielded an inhibition of 84%. In the case of O=C(CSc1ncn[nH]1)Nc1nc(-c2ccccc2)ns1, the inhibition is reported as 12% (inactive). O=C(NC(=S)Nn1cnnc1)c1ccccc1Br was tested, and the inhibition was 14% (inactive). In the case of Cc1cc(=O)[nH]c(SCC(=O)c2ccc(O)c(O)c2)n1, the inhibition is reported as 61%. CCOC(=O)C1=C(CS(=O)(=O)c2ccc(F)cc2)NC(=O)NC1c1ccc(O)c(O)c1 (stereo not given) showed an inhibition of 90%. O=C(CSc1nc2ccccc2c(=O)[nH]1)c1ccc(O)c(O)c1 showed an inhibition of 79%. In the case of O=C(Nc1cccc(Cl)c1Cl)Nn1cnnc1, the inhibition is reported as 26% (inactive). With S=C(Nc1cc(Cl)ccc1Cl)Nn1cnnc1 the inhibition was 20% (inactive). With Oc1ccc(-c2csc(-c3cccnc3)n2)cc1O the inhibition was 99%. For Cc1ccc(NC(=S)Nn2cnnc2)c(C)c1, the inhibition was 7% (inactive). With CCC(C)c1ccc(O)c(N)c1 (stereo not given) the inhibition was 95%. In the case of Br/C(C=Nn1cnnc1)=C\c1ccccc1, the inhibition is reported as 14% (inactive). CC1(C)CC(=O)c2c(oc3cc(O)c(O)cc23)C1 showed an inhibition of 85%. With Cc1ccc(-n2c(O)c(/C=N/n3cnnc3)c3ccccc3c2=O)cc1 the inhibition was 12% (inactive). With O=C(Nn1cnnc1)c1csc2ccccc12 the inhibition was 5% (inactive). CC1(C)CC2(CC(c3ccccc3F)c3ccc(O)c(O)c3O2)NC(=S)N1 (stereo not given) showed an inhibition of 89%. O=C(O)c1cn[nH]c1-n1cnnn1 was tested, and the inhibition was 7% (inactive). In the case of NCCc1ccc(O)c(O)c1, the inhibition is reported as 70%. O=C(Nn1cnnc1)c1ccccc1-c1ccccc1 was tested, and the inhibition was 10% (inactive). In the case of Cc1cccc(NC(=S)Nn2cnnc2)c1C, the inhibition is reported as 12% (inactive). In the case of O=C(CSc1nn(-c2ccccc2)c(=S)s1)Nn1cnnc1, the inhibition is reported as 9% (inactive). For Oc1cc(O)c2c(c1)O[C@H](c1ccc(O)c(O)c1)[C@H](O)C2, the inhibition was 89%. CC(C)n1c(SCC(=O)Nc2nncs2)nnc1-c1ccco1 was tested, and the inhibition was 11% (inactive). For O=c1c(O)c(-c2ccc(O)c(O)c2)oc2cc(O)cc(O)c12, the inhibition was 80%. Oc1ccc(-c2cn3ccccc3n2)cc1O gave an inhibition of 94%. Cc1cc(C)n2c(=S)[nH]nc2n1 was tested, and the inhibition was 74%. OC(Cn1cnnc1)c1ccccc1 (stereo not given) was tested, and the inhibition was 12% (inactive). Cc1nc(-c2ccc(O)c(O)c2)cs1 was tested, and the inhibition was 95%. In the case of COc1cccc(-c2cc(C(=O)Nn3cnnc3)c3ccccc3n2)c1, the inhibition is reported as 0% (inactive). Molecule O=C(CNC(=O)c1ccccc1)NCCc1ccc(O)c(O)c1 has an inhibition of 94%. Molecule O=C(O)CSc1ncn[nH]1 has an inhibition of 66%. With Nc1nncn1C(=O)CCCOc1ccc(Cl)cc1Cl the inhibition was 3% (inactive). With Cc1ccc(Cl)cc1NC(=S)Nn1cnnc1 the inhibition was 16% (inactive). For O=S(=O)(Nn1cnnc1)c1ccccc1, the inhibition was 2% (inactive). With COc1cc(Br)cc(/C=N/c2ncn[nH]2)c1O the inhibition was 0% (inactive). Molecule Cc1ccc([N+](=O)[O-])cc1-c1[nH]c(-c2ccc(O)c(O)c2)nc1-c1ccccc1 has an inhibition of 92%. With COc1ccc(C(=O)n2cnnc2N)cc1 the inhibition was 12% (inactive). With CC1=NNC(=O)/C1=C\c1cn(-c2ccccc2)nc1-c1ccc(F)cc1 the inhibition was 68%. In the case of COc1ccc2nc(C)cc(SCC(=O)N/N=C/c3ccc(O)c(O)c3)c2c1, the inhibition is reported as 83%. COc1cccc2c(SCC(=O)N/N=C/c3ccc(O)c(O)c3)cc(C)nc12 was tested, and the inhibition was 80%. Molecule COc1ccc(NC(=O)NNC(=O)CCc2ccc(O)c(O)c2)cc1OC has an inhibition of 86%. With COc1ccc(Cl)cc1NC(=O)Nn1cnnc1 the inhibition was 21% (inactive). In the case of O=c1[nH]c(CSc2ncn[nH]2)nc2ccccc12, the inhibition is reported as 15% (inactive). With O=c1c2c([N+](=O)[O-])cc([N+](=O)[O-])cc2sn1Cc1ccccc1 the inhibition was 94%. For CCN(CC)S(=O)(=O)c1ccc(C(=O)Nn2cnnc2)cc1, the inhibition was 31% (inactive). Cc1c(Cl)cccc1NC(=O)Nn1cnnc1 was tested, and the inhibition was 10% (inactive). Molecule O=[N+]([O-])c1cc([N+](=O)[O-])c2cccnc2c1Oc1ccccc1O has an inhibition of 85%. In the case of Cc1nc2ccccn2c1C(=O)NNC(=O)Nc1ccccc1, the inhibition is reported as 53%. For COC(=O)CN(n1cnnc1)S(=O)(=O)c1ccccc1, the inhibition was 0% (inactive). For CCc1ccccc1NC(=S)Nn1cnnc1, the inhibition was 14% (inactive). O=c1[nH]c(=S)[nH]c(O)c1/C=C1\C=c2ccccc2=N1 was tested, and the inhibition was 41% (inactive).
